These results are taken from PMC2695546 (Psychopharmacology, 2009).

The subject of series [1] is capsaicin-sensitized mice. The experiment in a line: Capsaicin-induced mechanical hypersensitivity. In kind it is in vivo, mouse.
The target of another series is σ1 receptor (Mus musculus, UniProt O55242). Briefly: [3H]. Type of series: binding.
For the next series, the system named is mice. The experiment in a line: Rotarod test. In kind it is in vivo, mouse. Conditions: for Effect on rotarod latency: 45 min after s.c., mg/kg: HP 0.06, HP-Met-I 64, HP-Met-II 0.25, (−)-sulpiride 100, HP-Met-III 128, PRE-084 64; for Effect of PRE-084 on the drug's effect in the rotarod test: PRE-084 64 mg/kg s.c., HP 0.125 mg/kg, HP-Met-II 1 mg/kg s.c. Summed up:
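Female CD-1 mice (25–30 g), housed at 21 ± 1°C on a 12-h light/dark cycle. Motor coordination was tested on an accelerating rotarod. Latency to fall was recorded before injection (time 0) and 45 min after s.c. dosing. PRE-084 was injected s.c. immediately before the other drug, at a separate site. Controls received an equal volume of vehicle.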

The mark [2] stands for this setting: from dose–response curves, s.c., capsaicin 1 µg i.pl., 0.5 g force.
The mark [3] stands for this setting: naloxone 1 mg/kg s.c., morphine 0.25, HP 0.06, HP-Met-II 0.25, HP-Met-I 64 mg/kg s.c.
Where [4] appears, read: read-out: IC50 (concentration of unlabeled drug that inhibited the specific binding of [3H](+)-pentazocine by 50%), mouse brain membranes P2 fraction, 5 nM [3H](+)-pentazocine, 240 min, 30°C, pH 8.

Molecules are shown by their SMILES. Where a name gives a salt, the structure may show the parent alone. Read-outs that look alike come from different tables or passages of the source.

In the case of `CCN1CCC[C@H]1CNC(=O)c1cc(S(N)(=O)=O)ccc1OC` [(−)-Sulpiride, (−)-sulpiride], the “ED50 (dose producing half of the maximal antiallodynic effect)” value in series [1] (mouse, in vivo) is “Inactive^a”. In addition, at σ1 receptor, the IC50 is more than 10000 nM. Also, the “Effect on rotarod latency” value in the series on mice was “devoid of any effect”.
In the case of `CN1CCN(CCc2ccc(Cl)c(Cl)c2)CC1.Cl.Cl` [BD-1063, 1-[2-(3,4-dichlorophenyl)ethyl]-4-methylpiperazine dihydrochloride], the “Effect of PRE-084 on the antiallodynic effect of the drug” value in series [1] (mouse, in vivo) is “completely antagonized”.
As for `OC1(c2ccc(Cl)cc2)CCNCC1` [Haloperidol metabolite I, 4-(4-chlorophenyl)-4-hydroxypiperidine], the “Emax (maximum antiallodynic effect)” value in series [1] (setting [2]) was found to be 62.27 ± 6.99%. Also, in series [1] (mouse, in vivo), the “Effect of PRE-084 on the antiallodynic effect of the drug” value was “completely and dose-dependently prevented”; the “Effect of naloxone on the antiallodynic effect of the drug” value (“Effect of naloxone” below) is listed as “did not significantly modify”. At σ1 receptor, this compound showed an IC50 of 254 ± 18.4 nM. Further, the “Effect on rotarod latency” value in the series with mice was “no effect”.
As for `OC(CCCN1CCC(O)(c2ccc(Cl)cc2)CC1)c1ccc(F)cc1` (stereo not drawn) [Haloperidol metabolite II, 4-(4-chlorophenyl)-α-(4-fluorophenyl)-4-hydroxy-1-piperidinebutanol], in series [1] (setting [2]), the “Emax (maximum antiallodynic effect)” value came out at 100%. The “Effect of naloxone” value in series [1] (setting [3]) is “did not significantly modify”. Also, the “Antiallodynic effect at higher doses” value in series [1] (s.c., HP 0.125 mg/kg, HP-Met-II 1 mg/kg) was 100%. At σ1 receptor, this compound came in with an IC50 of 12.8 ± 0.69 nM. In the series on mice, the “Effect on rotarod latency” value is “no effect” and the “Effect of PRE-084 on the drug's effect in the rotarod test” value is “not prevented”.
In the case of `O=C(O)CCC(=O)c1ccc(F)cc1` [Haloperidol metabolite III, p-fluorobenzoylpropionic acid], the IC50 on σ1 receptor (setting [4]) is more than 10000 nM. In the series on mice, the “Effect on rotarod latency” value is on record as “devoid of any effect”.
Take `O=C(CCCN1CCC(O)(c2ccc(Cl)cc2)CC1)c1ccc(F)cc1` [Haloperidol, haloperidol]: in series [1] (mouse, in vivo), the “Antiallodynic effect at higher doses” value was determined as 100%, the “Effect of PRE-084 on the antiallodynic effect of the drug” value is reported as “dose-dependent reversion” and the “Effect of naloxone” value is given as “did not significantly modify”. Besides, in series [1] (mouse, in vivo, sc), the “Emax (maximum antiallodynic effect)” value is 100%. Moreover, in the series with mice, the “Effect on rotarod latency” value is on record as “no effect” and the “Effect of PRE-084 on the drug's effect in the rotarod test” value was “not prevented”.
Take `Cl.O=C(OCCN1CCOCC1)C1(c2ccccc2)CCCCC1` [PRE-084, 2-(4-morpholinethyl)1-phenylcyclohexanecarboxylate) hydrochloride]: on σ1 receptor (setting [4]), the IC50 was 171 ± 18.4 nM.
For the compound `Cl.O=C(OCCN1CCOCC1)C1(c2ccccc2)CCCCC1` [PRE-084], the “Effect on rotarod latency” value in the series on mice was “devoid of any effect”.
As for `COc1cc(CNC(=O)CCCC/C=C/C(C)C)ccc1O` [capsaicin], the “Decrease in the EF50 value for inducing paw withdrawal in comparison to control mice” value in series [1] (capsaicin 1 µg i.pl. vs DMSO-treated) is 9.4 fold. Moreover, the “EF50 (force producing half the maximal reduction in paw withdrawal latency time)” value in series [1] (capsaicin 1 µg i.pl., 15 min before stimulation, forces 0.05–8 g) turned out to be 0.30 ± 0.02 g.
Regarding `Clc1cccc(Cl)c1N=C1NCCN1` [clonidine], on σ1 receptor, the IC50 is more than 10000 nM.
Take `NCC1(CC(=O)O)CCCCC1` [gabapentin]: the IC50 at σ1 receptor is more than 10000 nM.
Turning to `CN1CC[C@]23c4c5ccc(O)c4O[C@H]2[C@@H](O)C=C[C@H]3[C@H]1C5` [morphine, morphine hydrochloride], in series [1] (setting [3]), the “Effect of naloxone” value is reported as “reversed”.
The compound `CS(=O)(=O)c1ccc(C2=C(c3ccccc3)C(=O)OC2)cc1` [rofecoxib] returned an IC50 on σ1 receptor of more than 10000 nM.
